Tb MetRS inh – T. brucei MetRS inhibitors, primary screen, biochemical, luminescence | methionyl-tRNA synthetase (Trypanosoma brucei brucei) | actives 0.4% (n = 360,000) | inhibition, % at 11.9 µM | purified T. brucei MetRS, ATP depletion, Kinase-Glo luminescence;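 active = inhibition above a per-plate cutoff of the control wells' mean inhibition plus 3 SD, cut at about 5.5% in these data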;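 also: 0% = DMSO wells median and 100% = median of wells with control inhibitor compound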
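Material: T. brucei methionyl-tRNA synthetase, purified; reagent: substrates ATP, L-methionine and bulk Escherichia coli tRNA; dosing: 11.9 µM single point; timing: 15 min plus 2 h at 25 °C; detection: luminescence of leftover ATP; evaluation: % inhibition; control set: DMSO-only wells as low control; replicates: singlicate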
CAL PDZ FP-1 – untagged CAL PDZ binding inhibitors, primary screen, biochemical, fluorescence polarization, HTS | purified CAL PDZ, TMR-peptide fluorescence polarization, 1 h | inhibition, % at 24.9 µM | actives 0.92% (n = 300,000) | AID 602252, 2012;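 active = mean inhibition of at least 30% with at least half of replicates also reaching 30%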;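 also: 0% = DMSO neutral control and 100% = excess unlabeled competitor peptide PRC23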
CAL PDZ FP-2 – CAL PDZ peptide-binding inhibitors, primary screen, biochemical, fluorescence polarization, Cer-tagged CAL PDZ, HTS. inhibition, % at 20 µM. actives 0.02% (n = 330,000). purified CAL PDZ, TMR-peptide fluorescence polarization, 1 h. Golgi-associated PDZ and coiled-coil motif-containing protein (Homo sapiens), Q9HD26;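 active = highest replicate inhibition of at least 40%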;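 also: plate controls were DMSO neutral control wells for no effect and unlabeled competitor peptide control wells for full effect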
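Material: tagged CAL PDZ domain; buffer or medium: 25 mM sodium phosphate pH 7.4, 150 mM NaCl, TCEP, IgG, Thesit; compound dosing: single point, 20 µM; schedule: 1 h incubation at room temperature before polarization reading; measured by: FP readout, S and P plane fluorescence; read-out basis: percent inhibition from loss of millipolarization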
DYRK1A inh – rat Dyrk1A kinase inhibitors, primary screen, biochemical, single point, plate reader. Dual specificity tyrosine-phosphorylation-regulated kinase 1A (Rattus norvegicus), Q63470. inhibition, % at 12.5 µM. actives 0.43% (n = 310,000). AID 504441, 2011. ADP-Glo luminescence, NFATc1 peptide; in the data active = inhibition above about 50%;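 also: plate controls were vehicle with enzyme for no effect and no enzyme for full effect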
PvdQ inh – P. aeruginosa PvdQ acylase inhibitors, primary screen, biochemical, fluorescence, plate reader and imaging, single point; PvdQ acylase [Pseudomonas aeruginosa LESB58]; purified PvdQ acylase; inhibition, % at 10 µM; actives 0.063% (n = 340,000); AID 488965, 2010; in the data active = inhibition above about 30%, passing the limit was not always enough;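 also: 0% = vehicle neutral wells and 100% = reference inhibitor wells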
CDK5 inh – inhibitors of human CDK5/p35 kinase, primary screen, biochemical, single concentration. inhibition, % at 10 µM. actives 0.01% (n = 330,000). Recombinant CDK5/p35, ADP-Glo luminescence, 60 min;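 active = highest replicate inhibition of at least 50% and at least 75% of replicates reaching 50%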;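 also: plate controls were DMSO neutral control for no effect and GW8510 at 10 µM for full effect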
Target sequence (Q00535 whole entry, looked up): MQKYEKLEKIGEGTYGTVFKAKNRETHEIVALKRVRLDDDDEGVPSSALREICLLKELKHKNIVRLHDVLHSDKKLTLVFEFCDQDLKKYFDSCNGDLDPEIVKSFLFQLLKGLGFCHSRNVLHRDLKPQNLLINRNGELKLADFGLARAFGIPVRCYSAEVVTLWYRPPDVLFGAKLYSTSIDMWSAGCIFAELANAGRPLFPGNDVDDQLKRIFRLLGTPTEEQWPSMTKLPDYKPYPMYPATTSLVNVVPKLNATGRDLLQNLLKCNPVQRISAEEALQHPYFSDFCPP
Target sequence (Q15078 whole entry, looked up): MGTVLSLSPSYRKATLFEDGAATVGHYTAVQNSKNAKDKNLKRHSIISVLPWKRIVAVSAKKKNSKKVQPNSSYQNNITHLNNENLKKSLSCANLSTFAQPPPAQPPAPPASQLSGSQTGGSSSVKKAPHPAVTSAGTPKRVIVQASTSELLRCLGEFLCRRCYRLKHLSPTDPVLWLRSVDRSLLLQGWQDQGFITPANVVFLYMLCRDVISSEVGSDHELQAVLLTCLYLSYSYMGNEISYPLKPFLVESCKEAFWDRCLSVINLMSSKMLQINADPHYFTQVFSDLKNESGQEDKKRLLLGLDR
Starred values were filed as active, the others as inactive; / = not tested or not shown. This is a sample that favours compounds with a hit; in the whole collection about 1.4% have one here.

SMILES	Tb MetRS inh	CAL PDZ FP-1	CAL PDZ FP-2	DYRK1A inh	PvdQ inh	CDK5 inh
CC(=O)c1ccc(S(=O)(=O)Nc2ccc(Cl)c(S(=O)(=O)N3CCCC3)c2)cc1	-0.4	63.1*	-0.3	-3.0	-17.6	-1.2
CC(C)Sc1nnc(NC(=O)c2ccco2)s1	-0.1	55.9*	7.7	-0.1	-5.7	1.4
CCC(CC)C(=O)N(C)c1c(C)nc2c(OCCC3CCCCC3)cccn12	0.1	/	/	/	/	/
O=C(Nc1ccc(Cl)cc1)c1ccc(OCC2CCCO2)cc1 (stereo unspecified)	-0.4	33.7*	0.5	1.4	-11.2	2.1
Cc1ccc(-c2csc(C(O)c3ccc(F)c(F)c3)n2)cc1C (stereo unspecified)	-0.4	/	/	/	/	/
O=[N+]([O-])c1ccc(N2CCN(Cc3ccc4c(c3)OCO4)CC2)nc1	0.5	-1.9	0.4	6.8	-0.3	0.2
CN(CC(=O)NCc1ccc(F)cc1)CC(=O)Nc1ccc(Cl)c(C(F)(F)F)c1	-0.5	/	0.1	10.6	10.7	0.0
COc1ccc2[nH]c(=O)c(CN(C(=O)C3CCCO3)c3ccc(C)c(C)c3)cc2c1 (stereo unspecified)	0.1	47.7*	-0.5	-2.6	-9.6	-1.1
NC(=NCCc1ccc(Cl)cc1)NS(=O)(=O)c1ccc(F)cc1	2.7	45.6*	-1.2	5.7	-7.5	-1.6
COc1ccc(-n2nnnc2C(c2ccccc2)N2CCN(C/C=C/c3ccccc3)CC2)cc1 (stereo unspecified)	-0.9	/	/	/	/	/
Cc1nn(CC(=O)N2CCc3ccccc3C2)c(C)c1[N+](=O)[O-]	0.1	-4.3	-1.0	-3.4	-0.4	-0.3
Cc1cc(C)c(C#N)c(Nc2cccc(C)c2C)n1	-0.4	82.9*	3.6	-1.0	-21.8	0.8
O=C(NCc1cccs1)c1ccncc1	-0.1	74.4*	-1.0	4.3	-15.3	0.9
O=C(Nc1cccc(NC(=O)c2ccc(Br)o2)n1)c1ccc(Br)o1	0.5	/	1.3	-2.8	-11.9	-0.5
CC1(C(=O)Nc2ccc3c(c2)OCCO3)CSCC(=O)N1CC(F)(F)F (stereo unspecified)	-0.5	/	/	/	/	/
Cc1ccccc1NC(=O)C(=O)NNC(=O)COc1ccc2ccccc2c1	-0.1	38.8*	-1.0	2.5	-13.5	2.3
C[C@H](CO)N1C[C@H](C)[C@@H](CN(C)S(=O)(=O)c2ccc(F)cc2)Oc2ccc(NC(=O)Nc3ccccc3)cc2C1=O	1.7	-2.5	-2.0	9.2	-5.8	-1.2
Nc1ccc(OCc2ccccc2)cc1[N+](=O)[O-]	-0.3	-3.5	0.5	5.2	36.5*	2.4
Cc1ccc(NC(=S)NN2CCN(C)CC2)c(C)c1	-0.5	1.3	-2.5	-3.2	-6.5	-0.2
COc1ccccc1C1CC(=O)NC(SCC(=O)Nc2ccccc2)=C1C#N (stereo unspecified)	1.5	/	-1.3	2.5	-1.2	-0.9
CCCCNC(=O)c1[nH]c(=O)cnc1-c1ccccc1	-0.1	/	/	/	/	/
Cc1cc(NCC2CCCO2)n2c(nc3ccccc32)c1C#N (stereo unspecified)	-0.9	-1.7	-1.9	1.4	-1.2	-1.5
CCc1nc2ccc(C(=O)NCc3ccc4c(c3)OCO4)cn2c1N(CCC(C)C)CCN(C)C	-0.5	/	/	/	/	/
COc1ccc(C(C)NC(=O)C2CCN(CCOc3ccc(Cl)cc3Cl)CC2)cc1OC (stereo unspecified)	0.2	/	/	/	/	/
COc1ccccc1N1CCN(C2CCCN(C(=O)c3cc(C4CC4)on3)C2)CC1 (stereo unspecified)	-0.1	127.7*	0.5	-4.3	-16.9	1.8
COc1ccccc1N(C(C)=O)c1nc(C)cc(C)c1C#N	-0.8	30.9*	-0.8	5.7	-15.9	0.5
CC(C)(C)N1C(=O)c2ccccc2NC(=O)C1C(=O)NCCOc1ccccc1 (stereo unspecified)	-1.4	/	/	/	/	/
Cc1cccc(C)c1NC(=O)C1(C)CN(S(C)(=O)=O)CC(=O)N1Cc1ccco1 (stereo unspecified)	-0.5	/	/	/	/	/
OCC1CCCCN1C(=S)NCc1ccco1 (stereo unspecified)	0.2	64.3*	0.1	0.8	-0.1	-0.2

Assay outcomes (PubChem BioAssay)
